From ChEMBL document CHEMBL4020761, “Exploration of pyrrole derivatives to find an effective potassium-competitive acid blocker with moderately long-lasting suppression of gastric acid secretion” (Bioorg Med Chem, 2017)

Key:
[1] = Plasma concentration in Sprague-Dawley rat at 0.2 mg/kg, iv administered as cassette dose after 1 hr by LC-MS/MS analysis; type: ADME, organism-based
In short: (§1)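 Fasted male Sprague-Dawley rats given compounds iv by cassette dosing at 0.2 mg/kg (as free base). Plasma and stomach sampled at 10 min, 1, 4 and 24 h. Plasma and 20% stomach homogenate in saline deproteinized with acetonitrile containing internal standard, then LC/MS/MS. AUC calculated for plasma and stomach. Values are averages of three rats.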

Stomach = assay: AUC in Sprague-Dawley rat stomach at 0.2 mg/kg, iv administered as cassette dose by LC-MS/MS analysis; type: ADME, organism-based; conditions: in vivo; in short: as §1
[2] = AUC in Sprague-Dawley rat plasma at 0.2 mg/kg, iv administered as cassette dose by LC-MS/MS analysis; type: ADME, organism-based; in short: as §1
[3] = Plasma concentration in Sprague-Dawley rat at 0.2 mg/kg, iv administered as cassette dose after 10 mins by LC-MS/MS analysis; type: ADME, organism-based; in short: as §1
[4] = Cytotoxicity against human HepG2 cells assessed as cellular ATP level at 100 uM after 1 day by ATPLite assay relative to control; type: cell-based; conditions: read-out: Activity
Rattus norvegicus = assay: Inhibition of histamine-induced acid secretion in Jcl:Sprague-Dawley rat gastric at 1 mg/kg, iv pretreated for 3 mins after pylorus ligation followed by histamine.2HCl treatment measured after 3 hrs by titration method relative to control; type: functional
In short: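 Anesthetized rats dosed iv at 1 mg/kg. Total acid output over 3 h after histamine injection compared with vehicle-treated rats.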

[5] = Drug uptake in Sprague-Dawley rat stomach at 0.2 mg/kg, iv administered as cassette dose after 4 hrs by LC-MS/MS analysis; type: ADME, organism-based; conditions: read-out: Drug uptake; in short: as §1
hERG (KCNH2) = hERG (KCNH2) (Homo sapiens, UniProt Q12809); assay: Inhibition of human ERG expressed in HEK cells at 10 uM at -75 mV holding potential by Whole-cell voltage clamp assay relative to control; type: cell-based; conditions: HEK cells expressing human ERG
Chain of hERG (KCNH2) (Q12809 whole entry): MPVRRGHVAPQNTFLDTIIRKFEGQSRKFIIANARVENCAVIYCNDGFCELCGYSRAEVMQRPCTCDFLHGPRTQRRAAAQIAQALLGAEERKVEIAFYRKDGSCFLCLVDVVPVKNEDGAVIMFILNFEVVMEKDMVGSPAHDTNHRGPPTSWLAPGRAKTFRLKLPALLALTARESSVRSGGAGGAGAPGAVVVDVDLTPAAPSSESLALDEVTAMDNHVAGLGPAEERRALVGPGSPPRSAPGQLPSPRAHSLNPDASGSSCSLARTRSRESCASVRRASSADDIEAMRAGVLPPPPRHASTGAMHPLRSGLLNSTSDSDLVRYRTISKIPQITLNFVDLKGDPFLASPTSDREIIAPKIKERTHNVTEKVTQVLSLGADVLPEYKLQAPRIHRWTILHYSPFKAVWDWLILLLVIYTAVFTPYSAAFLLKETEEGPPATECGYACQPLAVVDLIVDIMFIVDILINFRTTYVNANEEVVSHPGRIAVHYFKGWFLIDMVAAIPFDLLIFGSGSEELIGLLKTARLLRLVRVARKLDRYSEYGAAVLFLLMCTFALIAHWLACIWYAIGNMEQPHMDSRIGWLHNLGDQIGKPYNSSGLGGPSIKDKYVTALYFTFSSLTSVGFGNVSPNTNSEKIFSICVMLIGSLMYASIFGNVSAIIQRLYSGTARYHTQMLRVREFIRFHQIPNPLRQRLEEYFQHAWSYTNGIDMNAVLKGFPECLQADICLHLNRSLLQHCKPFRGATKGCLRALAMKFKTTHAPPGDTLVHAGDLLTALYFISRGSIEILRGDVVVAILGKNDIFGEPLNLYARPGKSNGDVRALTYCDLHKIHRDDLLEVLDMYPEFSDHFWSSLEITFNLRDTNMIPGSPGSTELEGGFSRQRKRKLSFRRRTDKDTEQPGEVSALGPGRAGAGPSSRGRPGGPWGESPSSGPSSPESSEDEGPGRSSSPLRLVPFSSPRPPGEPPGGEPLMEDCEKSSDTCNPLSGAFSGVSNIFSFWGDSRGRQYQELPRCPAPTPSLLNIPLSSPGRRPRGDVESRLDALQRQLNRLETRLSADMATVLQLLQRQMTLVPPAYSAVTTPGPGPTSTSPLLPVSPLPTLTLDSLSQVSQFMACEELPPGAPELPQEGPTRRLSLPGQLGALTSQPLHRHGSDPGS

[6] = Lipophilicity, log D of the compound at pH 7.4 by HPLC analysis; type: physicochemical; conditions: buffer
In short: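 At pH 7.4, log D derived from HPLC retention time relative to standard compounds.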

[7] = Inhibition of H+/K+-ATPase in porcine stomach gastric mucosal microsomes assessed as reduction in inorganic phosphate production using ATP as substrate preincubated for 30 mins followed by ATP addition in presence of KCl at pH 6.5 by malachite green reagent based colorimetric assay; set-up: species or system Sus scrofa
[8] = Drug uptake in Sprague-Dawley rat stomach at 0.2 mg/kg, iv administered as cassette dose after 1 hr by LC-MS/MS analysis; type: ADME, organism-based; conditions: read-out: Drug uptake; in short: as §1
[9] = Drug uptake in Sprague-Dawley rat stomach at 0.2 mg/kg, iv administered as cassette dose after 10 mins by LC-MS/MS analysis; type: ADME, organism-based; conditions: read-out: Drug uptake; in short: as §1
CYP3A4 = CYP3A4 (Homo sapiens, UniProt P08684); assay: Inhibition of CYP3A4 (unknown origin) expressed in insect cells at 10 uM using testosterone as substrate after 15 mins by HPLC analysis relative to control; type: ADME; conditions: recombinant CYP3A4 expressed in insect cells, probe testosterone
Chain of CYP3A4 (P08684 whole entry): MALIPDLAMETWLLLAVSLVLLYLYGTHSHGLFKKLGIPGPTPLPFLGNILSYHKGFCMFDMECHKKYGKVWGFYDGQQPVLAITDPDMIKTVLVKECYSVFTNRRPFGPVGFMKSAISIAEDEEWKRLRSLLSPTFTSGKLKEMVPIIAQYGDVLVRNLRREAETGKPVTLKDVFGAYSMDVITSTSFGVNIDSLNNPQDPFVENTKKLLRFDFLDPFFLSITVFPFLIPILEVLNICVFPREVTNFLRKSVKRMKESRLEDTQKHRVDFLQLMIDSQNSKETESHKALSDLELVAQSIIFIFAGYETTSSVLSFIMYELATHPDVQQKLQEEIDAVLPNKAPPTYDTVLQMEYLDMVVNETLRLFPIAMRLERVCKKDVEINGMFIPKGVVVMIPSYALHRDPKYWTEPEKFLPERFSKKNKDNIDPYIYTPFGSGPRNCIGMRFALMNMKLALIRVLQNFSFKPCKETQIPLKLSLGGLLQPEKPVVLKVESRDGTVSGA
In short: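 Testosterone substrate at 100 μmol/L with 10 nmol/L insect-cell-expressed CYP3A4 and 10 μmol/L test compound, incubated 15 min at 37 °C. 6β-hydroxytestosterone quantified by HPLC with UV detection.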

[10] = Drug uptake in Sprague-Dawley rat stomach at 0.2 mg/kg, iv administered as cassette dose after 24 hrs by LC-MS/MS analysis; type: ADME, organism-based; conditions: read-out: Drug uptake; in short: as §1

Row | SMILES | concentration at 1 h [1] [ng/mL] | AUC (Stomach) [ng·h/g] | AUC [2] [ng·h/mL] | concentration at 10 min [3] [ng/mL] | viability at 24 h, 100 µM [4] [%] | inhibition in vivo at 1 mg/kg (Rattus norvegicus) [%] | concentration at 4 h [5] [ng/g] | inhibition at 10 µM (hERG (KCNH2)) [%] | logD [6] | IC50 [7] [nM] | concentration at 1 h [8] [ng/g] | concentration at 10 min [9] [ng/g] | inhibition at 0.25 h, 10 µM (CYP3A4) [%] | concentration at 24 h [10] [ng/g]
1 | CNCc1cn(S(=O)(=O)c2ccc(OC)cn2)c(-c2cccnc2F)c1F | 13.1 | 6761 | 52 | 54.2 | 80 | 95 | 426 | 17.6 | 0.64 | 280 | 806 | 624 | 7.7 | 
2 | CNCc1cc(-c2cccnc2F)n(S(=O)(=O)c2ccccn2)c1 |  |  |  |  |  | 81 |  |  |  | 120 |  |  | -9.7 | 
3 | CNCc1cc(-c2cccnc2F)n(S(=O)(=O)c2cccnc2)c1 | 8.4 | 7646 | 35 | 37.1 |  | 96 | 541 |  |  | 210 | 532 | 420 | 4.2 | 19.6
4 | CNCc1cn(S(=O)(=O)c2ccco2)c(-c2cccnc2F)c1F | 6.5 | 4566 | 26 | 26.5 | 90.8 | 75 | 254 | 28.7 | 0.2 | 79 | 706 | 592 | 5.6 | 
5 | CNCc1cc(-c2cccnc2F)n(S(=O)(=O)c2cccs2)c1 | 8.8 | 3815 | 27 | 20.8 |  | 96 | 210 |  |  | 32 | 592 | 522 |  | 
6 | CNCc1cn(S(=O)(=O)c2cncc(Cl)c2)c(-c2cccnc2F)c1F |  |  |  |  | 66.9 |  |  |  | 1.44 | 160 |  |  | 45.9 | 
7 | CNCc1cn(S(=O)(=O)c2cc(OC)ccn2)c(-c2cccnc2F)c1F | 10.1 | 4964 | 38 | 37.2 | 84.5 | 95 | 268 | 38.7 | 0.51 | 140 | 773 | 617 | 19 | 8.8
8 | CNCc1cn(S(=O)(=O)c2ccc(F)cn2)c(-c2cccnc2F)c1F | 5 | 5179 | 22 | 25 | 86.5 | 87 | 347 |  | 0.42 | 100 | 526 | 369 | 21.7 | 
9 | CNCc1cc(-c2cccnc2F)n(S(=O)(=O)c2ccsc2)c1 | 8.9 | 9152 | 29 | 23.5 |  | 98 | 640 |  |  | 32 | 614 | 407 | 1.4 | 41.7
10 | CNCc1cn(S(=O)(=O)c2cncc(C)c2)c(-c2cccnc2F)c1F |  |  |  |  | 86.9 | 87 |  |  | 0.61 | 140 |  |  | 49.7 | 
11 | CNCc1cn(S(=O)(=O)c2ccoc2)c(-c2cccnc2F)c1F | 11.5 | 3865 | 41 | 37.4 | 100 | 95 | 194 | 44.5 | 0.45 | 60 | 688 | 635 | 12.8 | 
12 | CNCc1cn(S(=O)(=O)c2ncccc2C)c(-c2cccnc2F)c1F |  |  |  |  | 79.1 | 54 |  |  | 0.32 | 510 |  |  | 29 | 
13 | CNCc1cn(S(=O)(=O)c2cnccc2C)c(-c2cccnc2F)c1F | 8.4 | 4248 | 41 | 50.1 | 90.9 | 98 | 251 | 28.2 | 0.43 | 120 | 618 | 360 | 40 | 
14 | CNCc1cn(S(=O)(=O)c2cccc(F)n2)c(-c2cccnc2F)c1F |  |  |  |  | 74 |  |  |  | 0.7 | 240 |  |  | 46 | 
15 | CNCc1cn(S(=O)(=O)c2cccnc2Cl)c(-c2cccnc2F)c1F | 10.1 | 6568 | 33 | 28 | 86.9 |  | 427 |  | 0.75 | 390 | 722 | 539 | 53.1 | 
16 | CNCc1cn(S(=O)(=O)c2cccnc2)c(-c2cccnc2F)c1F | 15 | 10277 | 54 | 51.5 |  | 98 | 629 |  |  | 49 | 752 | 602 | 14.4 | 130
